Experimental data reported in ChEMBL document CHEMBL1126969, “Antipsoriatic anthrones with modulated redox properties. 1. Novel 10-substituted 1,8-dihydroxy-9(10H)-anthracenones as inhibitors of 5-lipoxygenase” (J Med Chem, 1993).
pIC50: −log10 of the molar value.

Key:
[1] = Reducing activity against 2,2-diphenyl-1-picrylhydrazyl; format: ADME
[2] = Deoxyribose-damaging property as a measure of hydroxyl-radical formation (uM test compound)
[3] = target: T1, Arachidonate 5-lipoxygenase (Bos taurus, UniProt Q9BEG3); experiment: Inhibitory activity against 5-lipoxygenase (inhibition of 5-HETE and LTB4 biosynthesis) in bovine polymorphonuclear leukocytes (PMNL).; format: cell-based
T1 sequence (Q9BEG3 whole entry): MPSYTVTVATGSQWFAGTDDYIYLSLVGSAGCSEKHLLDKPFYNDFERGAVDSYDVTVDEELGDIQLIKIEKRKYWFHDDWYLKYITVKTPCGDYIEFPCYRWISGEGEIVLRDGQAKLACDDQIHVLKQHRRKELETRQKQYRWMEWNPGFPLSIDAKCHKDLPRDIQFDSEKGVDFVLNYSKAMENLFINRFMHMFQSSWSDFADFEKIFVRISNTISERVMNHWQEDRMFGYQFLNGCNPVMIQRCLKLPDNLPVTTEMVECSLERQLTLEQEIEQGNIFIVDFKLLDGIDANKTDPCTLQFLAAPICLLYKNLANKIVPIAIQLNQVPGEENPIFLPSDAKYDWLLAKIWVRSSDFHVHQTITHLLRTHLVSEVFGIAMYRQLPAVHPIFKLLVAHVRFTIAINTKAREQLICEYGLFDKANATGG

[4] = target: T2, Arachidonate 5-lipoxygenase (Bos taurus) (UniProt Q9BEG3); experiment: Inhibitory activity against 5-lipoxygenase (inhibition of 5-HETE and LTB4 biosynthesis) in bovine polymorphonuclear leukocytes (PMNL) at 30 uM; format: cell-based
T2 sequence (whole entry): T1 sequence (Q9BEG3 whole entry)
Outline: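 Bovine PMNL from EDTA blood, platelets removed, 1×10^7 cells/mL in PBS pH 7.4. Compound (DMSO, 0.4% final) preincubated 15 min at 37 °C, then stimulated with CaCl2 2 mM and A23187 20 μM for 10 min. Stopped with methanol/acetonitrile containing NDGA and PGB2 marker. LTB4 (280 nm) and 5-HETE (232 nm) quantified by RP-HPLC against internal and external standards.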

[5] = Reducing activity against 2,2-diphenyl-1-picrylhydrazyl with an equimolar amount of the test compound; c = Not reactive; format: ADME
[6] = Deoxyribose-damaging property as a measure of hydroxyl-radical formation (uM of malondialdehyde/mmol of deoxyribose released by 75 uM test compound)
Outline: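 2-Deoxy-D-ribose (2 mM) with FeCl3 (0.1 mM) in 30 mM KH2PO4-KOH buffer pH 7.4, compound at 75 μM final (acetonitrile vehicle, fresh stocks), 2 h at 37 °C. TBA/trichloroacetic acid added, heated 100 °C 15 min, acidified, extracted into butanol, A532 read. Calibrated against malondialdehyde standard; expressed as μmol MDA/mmol deoxyribose.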

Compound | kDPPH [1] [M⁻¹ s⁻¹] | Deoxyribose degradation (uM of MDA mM-1) [2] | pIC50 [3] | inhibition [4] [%] | kDPPH [5] | Deoxyribose degradation (uM of MDA mM-1) [6]
O=C1c2c(O)cccc2C(C(=O)CCc2ccc(OCc3ccccc3)cc2)c2cccc(O)c21 | 8.8 | < 0.2 | 5.70 | – | – | –
COc1cc(C=C2c3cccc(O)c3C(=O)c3c(O)cccc32)cc(OC)c1OC | < 1 | < 0.15 | – | 10 | – | –
O=C1c2c(O)cccc2C(=CCCCc2ccccc2)c2cccc(O)c21 | < 1 | < 0.15 | – | 21 | – | –
N#Cc1ccc(C=C2c3cccc(O)c3C(=O)c3c(O)cccc32)cc1 | < 1 | < 0.15 | – | 34 | – | –
O=C1c2c(O)cccc2C(=Cc2ccc([N+](=O)[O-])cc2)c2cccc(O)c21 | < 1 | < 0.15 | 5.70 | – | – | –
O=C1c2c(O)cccc2C(C(=O)Cc2ccc([N+](=O)[O-])cc2)c2cccc(O)c21 | 63.7 | < 0.2 | – | – | – | –
O=C1c2c(O)cccc2C(=CCCc2ccccc2)c2cccc(O)c21 | < 1 | < 0.15 | – | – | – | –
CC(=O)Oc1cccc2cc3cccc(OC(C)=O)c3c(OC(C)=O)c12 [TRIACETOXYANTHRENE] | – | – | – | 15 | Not Active | < 0.15
O=C1c2c(O)cccc2C(=CCc2ccccc2)c2cccc(O)c21 | < 1 | < 0.15 | – | 30 | – | –
O=C1c2c(O)cccc2C(C(=O)Cc2ccccc2)c2cccc(O)c21 | 16.4 | < 0.2 | – | – | – | –
O=C1c2c(O)cccc2C(C(=O)CCCc2ccccc2)c2cccc(O)c21 | 10.1 | < 0.2 | 6.52 | – | – | –
O=C1c2c(O)cccc2C(C(=O)Cc2ccc(OCc3ccccc3)cc2)c2cccc(O)c21 | 13.3 | < 0.2 | 6.22 | – | – | –
Cc1ccc(C=C2c3cccc(O)c3C(=O)c3c(O)cccc32)cc1 | < 1 | < 0.15 | – | 23 | – | –
O=C1c2c(O)cccc2C(C(=O)/C=C/c2ccccc2)c2cccc(O)c21 | > 100 | – | – | – | – | 1.66
O=C1c2c(O)cccc2C(C(=O)Cc2ccc(O)cc2)c2cccc(O)c21 | 14.7 | 0.36 | – | – | – | –
O=C1c2c(O)cccc2C(=Cc2ccccc2)c2cccc(O)c21 | < 1 | < 0.15 | – | 34 | – | –
O=C1c2c(O)cccc2C(C(=O)Cc2ccc(O)c(O)c2)c2cccc(O)c21 | > 100 | – | 4.96 | – | – | 6.26
COc1cccc(/C=C/C(=O)C2c3cccc(O)c3C(=O)c3c(O)cccc32)c1 | > 100 | – | 5.52 | – | – | –
COc1cc(CCC(=O)C2c3cccc(O)c3C(=O)c3c(O)cccc32)cc(OC)c1OC | 10.3 | < 0.2 | – | – | – | –
COc1ccc(C=C2c3cccc(O)c3C(=O)c3c(O)cccc32)cc1OC | < 1 | < 0.15 | – | < 10 | – | –
O=C1c2c(O)cccc2Cc2cccc(O)c21 [ANTHRALIN] | 24.2 | – | – | – | – | –

Compound | kDPPH [1] [M⁻¹ s⁻¹] | Deoxyribose degradation (uM of MDA mM-1) [2] | pIC50 [3] | inhibition [4] [%] | kDPPH [5] | Deoxyribose degradation (uM of MDA mM-1) [6]
O=C1c2c(O)cccc2C(C(=O)Cc2cc(O)c(O)c(O)c2)c2cccc(O)c21 | > 100 | – | – | – | – | 2.99
O=C1c2c(O)cccc2C(C(=O)Cc2ccc(OCc3ccccc3)c(OCc3ccccc3)c2)c2cccc(O)c21 | 15 | < 0.2 | – | 34 | – | –
O=C(O)c1ccc(C=C2c3cccc(O)c3C(=O)c3c(O)cccc32)cc1 | < 1 | < 0.15 | – | < 10 | – | –
COc1ccc(CCC(=O)C2c3cccc(O)c3C(=O)c3c(O)cccc32)cc1 | 7.4 | 1.4 | 6.00 | – | – | –
COc1c(OC)c(OC(C)=O)c2cc(Cl)ccc2c1OC(C)=O [LONAPALENE] | – | – | – | – | Not Active | < 0.15
CC(Cc1ccc(O)c(O)c1)C(C)Cc1ccc(O)c(O)c1 (stereo unspecified) [NORDIHYDROGUAIARETIC ACID] | > 100 | – | – | – | – | 0.23
O=C1c2c(O)cccc2C(C(=O)CCc2ccc(O)cc2)c2cccc(O)c21 | 7.8 | 2.5 | 6.00 | – | – | –
COc1ccc(CCC(=O)C2c3cccc(O)c3C(=O)c3c(O)cccc32)cc1OC | 8.7 | < 0.2 | 4.77 | – | – | –
COc1ccc(C=C2c3cccc(O)c3C(=O)c3c(O)cccc32)cc1 | < 1 | < 0.15 | – | < 10 | – | –
O=C1c2c(O)cccc2C(=Cc2ccc(O)cc2)c2cccc(O)c21 | > 100 | < 0.15 | 5.40 | – | – | –
COC(=O)c1ccc(C=C2c3cccc(O)c3C(=O)c3c(O)cccc32)cc1 | < 1 | < 0.15 | – | < 10 | – | –
O=C1c2c(O)cccc2C(C(=O)CCc2ccccc2)c2cccc(O)c21 | 10.3 | < 0.2 | – | – | – | –
O=C1c2c(O)cccc2C(C(=O)CCCCc2ccccc2)c2cccc(O)c21 | 10.1 | < 0.2 | 5.70 | – | – | –
O=C1c2c(O)cccc2C(=Cc2ccc(O)c(O)c2)c2cccc(O)c21 | > 100 | – | 6.30 | – | – | 0.44
COc1ccc(CC(=O)C2c3cccc(O)c3C(=O)c3c(O)cccc32)cc1 | 15.1 | < 0.2 | 6.30 | – | – | –
CCCC(=O)C1c2cccc(O)c2C(=O)c2c(O)cccc21 [BUTANTRONE] | 7 | 0.24 | 4.48 | – | – | –
O=C1c2c(O)cccc2C(=CCCCCc2ccccc2)c2cccc(O)c21 | < 1 | < 0.15 | – | 0 | – | –
O=C1c2c(O)cccc2C(=Cc2ccc(C(F)(F)F)cc2)c2cccc(O)c21 | < 1 | < 0.15 | – | 33 | – | –
O=C1c2c(O)cccc2C(C(=O)/C=C/c2ccc([N+](=O)[O-])cc2)c2cccc(O)c21 | > 100 | – | 5.22 | – | – | 0.88
CC(C)(C)c1cc(CC(=O)C2c3cccc(O)c3C(=O)c3c(O)cccc32)cc(C(C)(C)C)c1O | > 100 | < 0.2 | – | – | – | –
O=C1c2c(O)cccc2C(C(=O)Cc2cc(OCc3ccccc3)c(OCc3ccccc3)c(OCc3ccccc3)c2)c2cccc(O)c21 | 15.3 | – | – | – | – | < 0.2
